# Source: publication PMC7058367 (Biochemical pharmacology, 2018)
# Read-outs that look alike come from different tables or passages of the source.
# Tests used:
# GluN1/GluN2A receptors = GluN1/GluN2A receptors (Rattus norvegicus, UniProt P35439+Q00959); assay type: cell-based
# Summary of the method: (§1)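 Xenopus laevis oocytes were injected with GluN1a:GluN2 RNA at a 1:3 molar ratio (15-30 ng total; 10-20-fold more for CTD-deleted subunits) and kept in ND-96 at 17 °C for 1-5 days. TEVC was run at -60 mV in 116 mM NaCl, 2 mM KCl, 0.3 mM BaCl2, 5 mM HEPES, pH 7.4. […] Full-length controls came from the same batch and day; mean ± s.e.m.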
# GluN1/GluN2B receptors = GluN1/GluN2B receptors (Rattus norvegicus, UniProt P35439+Q00960); assay type: cell-based
# GluN1/GluN2C receptors = GluN1/GluN2C receptors (Rattus norvegicus, UniProt P35439+Q00961); assay type: cell-based
# Sequence of GluN1/GluN2C receptors (Q00961 20-1237, other chains not shown): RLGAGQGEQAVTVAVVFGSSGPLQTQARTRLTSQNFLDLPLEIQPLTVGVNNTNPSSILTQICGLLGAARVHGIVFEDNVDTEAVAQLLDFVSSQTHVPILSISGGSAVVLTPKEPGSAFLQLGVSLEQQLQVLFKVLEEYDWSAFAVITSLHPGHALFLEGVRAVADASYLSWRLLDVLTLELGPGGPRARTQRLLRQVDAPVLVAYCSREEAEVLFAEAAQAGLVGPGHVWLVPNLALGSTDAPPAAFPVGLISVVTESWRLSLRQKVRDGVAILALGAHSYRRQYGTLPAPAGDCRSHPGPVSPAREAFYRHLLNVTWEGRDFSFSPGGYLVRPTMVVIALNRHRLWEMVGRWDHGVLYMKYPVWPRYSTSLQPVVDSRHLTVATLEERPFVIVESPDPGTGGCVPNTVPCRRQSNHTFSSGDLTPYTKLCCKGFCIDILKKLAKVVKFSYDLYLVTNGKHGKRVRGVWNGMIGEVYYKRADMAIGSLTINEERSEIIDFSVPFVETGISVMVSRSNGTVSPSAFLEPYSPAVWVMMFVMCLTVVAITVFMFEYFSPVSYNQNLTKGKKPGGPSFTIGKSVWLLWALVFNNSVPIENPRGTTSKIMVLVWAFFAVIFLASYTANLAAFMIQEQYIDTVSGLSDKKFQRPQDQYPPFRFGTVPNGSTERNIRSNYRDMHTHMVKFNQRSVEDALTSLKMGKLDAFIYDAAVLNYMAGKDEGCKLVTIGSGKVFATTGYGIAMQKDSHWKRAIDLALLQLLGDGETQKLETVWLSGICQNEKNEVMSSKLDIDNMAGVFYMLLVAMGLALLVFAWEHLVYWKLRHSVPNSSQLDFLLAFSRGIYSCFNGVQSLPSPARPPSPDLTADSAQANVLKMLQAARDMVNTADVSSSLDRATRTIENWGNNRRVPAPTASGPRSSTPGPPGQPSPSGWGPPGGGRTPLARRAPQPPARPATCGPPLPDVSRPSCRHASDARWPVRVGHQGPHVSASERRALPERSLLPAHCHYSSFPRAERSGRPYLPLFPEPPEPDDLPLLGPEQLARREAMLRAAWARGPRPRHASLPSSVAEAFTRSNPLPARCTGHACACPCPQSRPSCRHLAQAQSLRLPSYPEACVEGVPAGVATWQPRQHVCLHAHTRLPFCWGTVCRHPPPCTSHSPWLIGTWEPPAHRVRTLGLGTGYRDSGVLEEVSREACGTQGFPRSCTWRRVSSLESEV
# Summary of the method: (§2)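 Oocytes expressed wild-type GluN1a/GluN2 receptors from 15-30 ng RNA (1:3 molar) and were held in ND-96 at 17 °C for 1-5 days. For Ca2+ chelation, 5 mM EGTA (50 nL) was injected 1-2 h before recording, with uninjected and water-injected oocytes as controls. TEVC was run at -60 mV in 116 mM NaCl, 2 mM KCl, 0.3 mM BaCl2, 5 mM HEPES (pH 7.4). […] Values are mean ± s.e.m.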
# GluN1/GluN2D receptors = GluN1/GluN2D receptors (Rattus norvegicus, UniProt P35439+Q62645); assay type: cell-based
# Sequence of GluN1/GluN2D receptors (Q62645 28-1323, other chains not shown): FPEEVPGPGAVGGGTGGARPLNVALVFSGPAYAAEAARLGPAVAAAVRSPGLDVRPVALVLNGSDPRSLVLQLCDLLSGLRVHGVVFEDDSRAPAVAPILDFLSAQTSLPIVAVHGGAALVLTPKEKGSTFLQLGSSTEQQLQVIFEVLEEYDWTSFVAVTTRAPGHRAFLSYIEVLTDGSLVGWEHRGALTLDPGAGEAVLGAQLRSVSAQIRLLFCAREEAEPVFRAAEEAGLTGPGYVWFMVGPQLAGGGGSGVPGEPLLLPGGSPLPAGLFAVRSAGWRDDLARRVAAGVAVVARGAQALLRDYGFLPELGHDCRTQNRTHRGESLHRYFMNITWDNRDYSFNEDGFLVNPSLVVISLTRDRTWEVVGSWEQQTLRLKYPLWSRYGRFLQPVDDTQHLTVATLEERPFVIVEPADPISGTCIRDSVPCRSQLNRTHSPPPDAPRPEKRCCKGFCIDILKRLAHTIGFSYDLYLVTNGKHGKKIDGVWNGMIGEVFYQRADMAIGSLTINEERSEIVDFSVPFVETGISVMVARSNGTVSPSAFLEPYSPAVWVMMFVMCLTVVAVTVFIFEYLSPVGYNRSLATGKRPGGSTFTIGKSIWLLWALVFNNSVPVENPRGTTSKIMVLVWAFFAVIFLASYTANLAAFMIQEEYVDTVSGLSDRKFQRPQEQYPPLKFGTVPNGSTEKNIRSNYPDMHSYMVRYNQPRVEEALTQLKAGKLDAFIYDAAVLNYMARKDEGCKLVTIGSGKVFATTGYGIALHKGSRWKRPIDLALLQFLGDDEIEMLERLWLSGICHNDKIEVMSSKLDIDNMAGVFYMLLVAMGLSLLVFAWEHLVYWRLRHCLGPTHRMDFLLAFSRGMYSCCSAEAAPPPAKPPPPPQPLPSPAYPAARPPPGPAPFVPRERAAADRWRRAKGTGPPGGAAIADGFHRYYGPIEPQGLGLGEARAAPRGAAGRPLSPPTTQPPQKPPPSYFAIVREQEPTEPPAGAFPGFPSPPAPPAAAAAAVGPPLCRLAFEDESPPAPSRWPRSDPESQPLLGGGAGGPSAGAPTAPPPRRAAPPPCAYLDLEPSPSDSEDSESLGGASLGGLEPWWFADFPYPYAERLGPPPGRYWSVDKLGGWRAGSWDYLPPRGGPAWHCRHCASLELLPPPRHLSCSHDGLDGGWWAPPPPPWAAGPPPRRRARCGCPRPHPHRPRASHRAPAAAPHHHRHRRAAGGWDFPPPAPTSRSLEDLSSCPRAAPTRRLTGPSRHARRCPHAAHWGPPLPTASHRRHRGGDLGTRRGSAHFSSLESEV
# Summary of the method: as §2
# [1] = target: GluN1/GluN2A^ΔCTD receptors (Rattus norvegicus, UniProt P35439+Q00959); assay type: cell-based
# Summary of the method: as §1
# [2] = target: GluN1/GluN2B^ΔCTD receptors (Rattus norvegicus, UniProt P35439+Q00960); assay type: cell-based; details: for % potentiation of agonist-evoked current: 10 µM L-glutamate/10 µM glycine (Fig. 2B, 4B)
# [3] = target: GluN1/GluN2C^ΔCTD receptors (Rattus norvegicus, UniProt P35439+Q00961); experiment: Two-electrode voltage clamp of GluN2C CTD-deleted receptors; assay type: cell-based
# Sequence of GluN1/GluN2C^ΔCTD receptors (Q00961 20-842, stated change not applied, other chains not shown): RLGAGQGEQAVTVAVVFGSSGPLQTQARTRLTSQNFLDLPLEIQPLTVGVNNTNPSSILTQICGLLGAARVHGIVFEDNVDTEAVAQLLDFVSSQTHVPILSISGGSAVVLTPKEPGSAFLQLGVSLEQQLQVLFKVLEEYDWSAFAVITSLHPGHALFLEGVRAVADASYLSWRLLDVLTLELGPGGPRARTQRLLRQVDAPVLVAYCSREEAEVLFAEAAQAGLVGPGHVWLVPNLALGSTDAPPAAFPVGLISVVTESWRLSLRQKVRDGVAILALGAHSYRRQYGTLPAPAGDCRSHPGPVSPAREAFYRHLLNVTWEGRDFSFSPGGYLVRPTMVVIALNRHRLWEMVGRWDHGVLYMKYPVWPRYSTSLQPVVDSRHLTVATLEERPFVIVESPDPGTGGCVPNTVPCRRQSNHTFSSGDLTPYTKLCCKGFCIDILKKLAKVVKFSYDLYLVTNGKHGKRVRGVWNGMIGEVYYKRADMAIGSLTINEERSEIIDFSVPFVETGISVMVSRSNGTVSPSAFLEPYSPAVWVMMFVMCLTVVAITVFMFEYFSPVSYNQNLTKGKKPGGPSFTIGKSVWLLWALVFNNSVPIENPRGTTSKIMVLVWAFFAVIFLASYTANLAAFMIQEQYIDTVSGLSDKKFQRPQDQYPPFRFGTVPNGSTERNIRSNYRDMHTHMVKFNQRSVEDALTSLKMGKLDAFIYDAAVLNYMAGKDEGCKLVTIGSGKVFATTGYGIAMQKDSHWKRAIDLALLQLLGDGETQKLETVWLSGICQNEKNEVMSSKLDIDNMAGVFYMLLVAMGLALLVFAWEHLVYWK
# Summary of the method: (§3)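 Xenopus laevis oocytes were injected with GluN1a and GluN2 RNA at a 1:3 molar ratio. The CTD was removed by a stop codon at GluN1 838K or GluN2C 855K, and 10-20-fold more RNA than wild type was injected. Oocytes were kept in ND-96 at 17 °C for 1-5 days. TEVC was run at -60 mV in Ba2+ buffer (pH 7.4). […] Full-length receptors were run alternately on the same day and oocyte batch. Values are mean ± s.e.m.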
# [4] = target: GluN1/GluN2D^ΔCTD receptors (Rattus norvegicus, UniProt P35439+Q62645); assay type: cell-based
# Sequence of GluN1/GluN2D^ΔCTD receptors (Q62645 28-869 limits assumed, stated change not applied, other chains not shown): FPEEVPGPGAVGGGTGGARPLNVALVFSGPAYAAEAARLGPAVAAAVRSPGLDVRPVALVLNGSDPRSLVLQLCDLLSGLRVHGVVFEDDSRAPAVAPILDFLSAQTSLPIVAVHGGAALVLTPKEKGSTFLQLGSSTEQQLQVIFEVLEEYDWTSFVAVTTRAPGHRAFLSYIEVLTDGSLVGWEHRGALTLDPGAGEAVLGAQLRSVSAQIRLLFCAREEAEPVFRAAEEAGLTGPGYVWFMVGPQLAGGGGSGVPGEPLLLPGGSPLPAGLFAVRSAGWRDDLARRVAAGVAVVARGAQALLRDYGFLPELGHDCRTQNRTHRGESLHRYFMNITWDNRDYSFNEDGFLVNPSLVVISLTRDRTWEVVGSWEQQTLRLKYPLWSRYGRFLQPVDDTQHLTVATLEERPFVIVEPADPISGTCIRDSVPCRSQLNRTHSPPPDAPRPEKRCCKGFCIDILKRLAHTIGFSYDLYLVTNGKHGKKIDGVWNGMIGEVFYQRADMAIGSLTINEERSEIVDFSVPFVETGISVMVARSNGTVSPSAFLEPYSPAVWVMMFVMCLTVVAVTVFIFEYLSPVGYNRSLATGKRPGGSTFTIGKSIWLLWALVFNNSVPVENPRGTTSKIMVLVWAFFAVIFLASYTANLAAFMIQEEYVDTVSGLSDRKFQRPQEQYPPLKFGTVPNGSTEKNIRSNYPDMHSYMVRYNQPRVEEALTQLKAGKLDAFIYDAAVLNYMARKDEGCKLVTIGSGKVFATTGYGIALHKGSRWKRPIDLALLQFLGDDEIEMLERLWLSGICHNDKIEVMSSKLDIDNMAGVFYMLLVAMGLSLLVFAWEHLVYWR
# [5] = target: GluN1^ΔCTD/GluN2A receptors (Rattus norvegicus, UniProt P35439+Q00959); assay type: cell-based; details: for effect of GluN1 CTD-deletion on modulator activity at GluN2A receptors: vs GluN1^WT/GluN2A, GNE-8324 30 µM, PAS 100 µM, DQP-1105 50 µM, TCN-201 10 µM (Fig. 4E, 5G-I)
# Summary of the method: as §1
# [6] = target: GluN1^ΔCTD/GluN2B receptors (Rattus norvegicus, UniProt P35439+Q00960); assay type: cell-based; details: 100 µM compound; 10 µM L-glutamate/10 µM glycine (Fig. 2C)
# Summary of the method: as §1
# [7] = target: GluN1^ΔCTD/GluN2C receptors (Rattus norvegicus, UniProt P35439+Q00961); assay type: cell-based; details: 100 µM compound; 10 µM L-glutamate/10 µM glycine (Fig. 2C)
# Sequence of GluN1^ΔCTD/GluN2C receptors (Q00961 20-1237, stated change not applied, other chains not shown): as the sequence (Q00961 20-1237, other chains not shown) above
# Summary of the method: as §1
# [8] = target: GluN1^ΔCTD/GluN2D receptors (Rattus norvegicus, UniProt P35439+Q62645); assay type: cell-based
# Sequence of GluN1^ΔCTD/GluN2D receptors (Q62645 28-1323, stated change not applied, other chains not shown): as the sequence (Q62645 28-1323, other chains not shown) above
# Summary of the method: as §3
# [9] = test system: GluN1 CTD in neurons expressing GluN1-GFP, GluN2A and GluN1-mCherry; experiment: CTD-FRET; assay type: cell-based, rat; details: 75 µM compound, absence of agonists, imaged 10 min after application (Fig. 8)
# Summary of the method: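 Rat primary hippocampal neurons were transfected at DIV 7-10 with ~2 µg total DNA (GluN1-GFP, GluN2A, GluN1-mCherry) by lipofection and imaged at 16-18 DIV in 0.87x HBSS, 5 mM HEPES, 1 mM glucose, 2.5 mM MgCl2, 0.5 mM CaCl2. Baseline and 10 min post-compound two-photon FLIM images were taken, each neuron imaged twice, compounds interleaved. Lifetimes were fit single-exponential and analysed blind; two preparations pooled.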
# [10] = 10 µM FSK and 1 mM IBMX for 10 minutes, 50 µM UBP684, 100 µM PS (Fig. 7B, C)
# [11] = 100 µM compound, control cells for U73122 experiment (Fig. 6J)
# [12] = 100 µM compound, 10 µM L-glutamate/10 µM glycine (Fig. 2B, 5A)
# [13] = 100 µM compound, 10 µM L-glutamate/10 µM glycine (Fig. 2C)
# [14] = 10 µM compound, 10 µM L-glutamate/10 µM glycine (Fig. 4D)
# [15] = 10 µM compound, 10 µM L-glutamate/10 µM glycine (Fig. 5C)
# [16] = 30 µM compound, 10 µM L-glutamate/10 µM glycine (Fig. 4A, 5B)
# [17] = 10 µM compound, 10 µM L-glutamate/10 µM glycine, GluN2A^WT (Fig. 5D-F)
# [18] = 10 µM compound, 10 µM L-glutamate/10 µM glycine (Fig. 5D-F)
# [19] = 30 µM compound, vs WT (Fig. 5B)
molecule,measurement,setting,value
5-Pregnen-3β-ol-20-onesulphate [PS],effect of PKA activation on % potentiation,GluN1/GluN2A receptors; [10],unchanged
same,% potentiation of agonist-evoked current,GluN1/GluN2A receptors; [11],45 ± 3%
same,effect of EGTA injection on modulation,GluN1/GluN2A receptors; 5 mM EGTA injected vs controls (Fig. 6E),no significant effect
same,effect of PKC activation by PMA on PAM activity,"GluN1/GluN2B receptors; 2 µM PMA for 10 minutes, 50 µM UBP684, 100 µM PS (Fig. 7E, F)",unaffected
same,effect of PKA activation on % potentiation,GluN1/GluN2B receptors; [10],unchanged
same,% potentiation of agonist-evoked current,GluN1/GluN2B receptors; [11],82 ± 10%
same,effect of EGTA injection on modulation,GluN1/GluN2B receptors; 5 mM EGTA injected vs controls (Fig. 6F),no significant effect
same,effect of EGTA injection on potentiation/modulation,"GluN1/GluN2C receptors; 5 mM EGTA injected vs controls (Fig. 6C, G)",no significant effect
same,IC50,"GluN1/GluN2D receptors; 10 µM L-glutamate/10 µM glycine, WT GluN1/GluN2D (Fig. 3)",149.8 ± 18.0%
same,effect of EGTA injection on potentiation/modulation,"GluN1/GluN2D receptors; 5 mM EGTA injected vs controls (Fig. 6D, H)",no significant effect
same,effect of PKC activation by PMA on PAM activity,"[1]; 2 µM PMA for 10 minutes, 50 µM UBP684, 100 µM PS (Fig. 7G, H)",significantly increased
same,% inhibition of agonist-evoked current,[1]; [12],23 ± 4%
same,modulation in dose-response experiment,"[1]; all doses, the lowest being 3 µM, 10 µM L-glutamate/10 µM glycine (Fig. 3)",NAM activity at all doses
same,% potentiation of agonist-evoked current,[2]; 100 µM compound,74 ± 10%
same,% inhibition of agonist-evoked current,[3]; [12],89 ± 2%
same,IC50,[4]; 10 µM L-glutamate/10 µM glycine (Fig. 3),76.7 ± 19.1%
same,% inhibition of agonist-evoked current,[4]; [12],49 ± 8%
same,% potentiation of agonist-evoked current,[5]; [13],32 ± 4%
same,% potentiation of agonist-evoked current,[6],156 ± 25%
same,% inhibition of agonist-evoked current,[7],66 ± 5%
same,% inhibition of agonist-evoked current,[8]; [13],45 ± 6%
same,change of GluN1-GFP fluorescence lifetime (movement of the GluN1 CTD),[9],did not affect
COc1ccc(OCC2c3cc(OC)c(OC)cc3CCN2C(=O)c2cccc(Cl)c2)cc1 (stereo not drawn) [CIQ],% potentiation of agonist-evoked current,"GluN1/GluN2C receptors; 10 µM compound, 10 µM L-glutamate/10 µM glycine, GluN2C^WT (Fig. 4D)",89 ± 8%
same,% potentiation of agonist-evoked current,"GluN1/GluN2D receptors; 10 µM compound, 10 µM L-glutamate/10 µM glycine, GluN2D^WT (Fig. 4D)",72 ± 11%
same,% potentiation of agonist-evoked current,[3]; [14],113 ± 13%
same,% potentiation of agonist-evoked current,[4]; [14],48 ± 5%
same,effect of GluN1 CTD-deletion on PAM activity,"[8]; 10 µM compound, vs wild-type GluN1/GluN2D (Fig. 4F)",significantly reduced
Cc1ccc2[nH]c(=O)c(C3=NN(C(=O)CCC(=O)O)C(c4ccc(Br)cc4)C3)c(-c3ccccc3)c2c1 (stereo not drawn) [DQP-1105],% inhibition of agonist-evoked current,"GluN1/GluN2A receptors; 50 µM compound, 10 µM L-glutamate/10 µM glycine, WT (Fig. 5C)",39 ± 3%
same,% inhibition of agonist-evoked current,"GluN1/GluN2C receptors; 10 µM compound, 10 µM L-glutamate/10 µM glycine, WT (Fig. 5C)",69 ± 2%
same,% inhibition of agonist-evoked current,"GluN1/GluN2D receptors; 10 µM compound, 10 µM L-glutamate/10 µM glycine, GluN2D^WT (Fig. 5C)",87 ± 1%
same,% inhibition of agonist-evoked current,"[1]; 50 µM compound, 10 µM L-glutamate/10 µM glycine (Fig. 5C)",82 ± 4%
same,% inhibition of agonist-evoked current,[3]; [15],79 ± 4%
same,% inhibition of agonist-evoked current,[4]; [15],97 ± 2%
same,effect of GluN1 CTD-deletion on modulator activity at GluN2A receptors,[5],did not observe any effect
CCN(Cc1cc(=O)n2c3c(sc2n1)CCC3)c1ccc(F)cc1 [GNE-8324],% potentiation of agonist-evoked current,"GluN1/GluN2A receptors; 30 µM compound, 10 µM L-glutamate/10 µM glycine, GluN2A^WT (Fig. 4A)",35 ± 4%
same,% inhibition of agonist-evoked current,[1]; [16],11 ± 2%
same,effect of GluN1 CTD-deletion on modulator activity at GluN2A receptors,[5],unaffected
Cc1ncc(CNC(=O)c2cnc(CNS(=O)(=O)c3ccc(F)c(Cl)c3)cn2)s1 [MPX-004],% inhibition of agonist-evoked current,GluN1/GluN2A receptors; [17],75 ± 8%
same,% inhibition of agonist-evoked current,[1]; [18],29 ± 13%
Cc1ncc(CNC(=O)c2cnc(CNS(=O)(=O)c3ccc(F)c(F)c3)c(C)n2)s1 [MPX-007],% inhibition of agonist-evoked current,GluN1/GluN2A receptors; [17],77 ± 9%
same,% inhibition of agonist-evoked current,[1]; [18],36 ± 6%
"CC(=O)[C@H]1CC[C@H]2[C@@H]3CC[C@@H]4C[C@H](OS(=O)(=O)O)CC[C@]4(C)[C@H]3CC[C@]12C [PAS, 5β-pregnan-3α-ol-20-onesulphate]",% inhibition of agonist-evoked current,"GluN1/GluN2A receptors; 100 µM compound, 10 µM L-glutamate/10 µM glycine, GluN2A^WT (Fig. 5A)",61 ± 3%
same,% inhibition of agonist-evoked current,"GluN1/GluN2B receptors; 100 µM compound, 10 µM L-glutamate/10 µM glycine, GluN2B^WT (Fig. 5A)",67 ± 1%
same,% inhibition of agonist-evoked current,[1]; [12],89 ± 2%
same,% inhibition of agonist-evoked current,"[2]; 100 µM compound, 10 µM L-glutamate/10 µM glycine (Fig. 5A)",76 ± 3%
same,% inhibition of agonist-evoked current,[3]; [12],93 ± 1%
same,% inhibition of agonist-evoked current,[4]; [12],85 ± 5%
same,effect of GluN1 CTD-deletion on modulator activity at GluN2A receptors,[5],did not observe any effect
COC(=O)c1ccc(C2C(C(C)=O)=C(O)C(=O)N2CCc2c(C)[nH]c3ccccc23)cc1 (stereo not drawn) [PYD-106],% potentiation of agonist-evoked current,"GluN1/GluN2C receptors; 30 µM compound, 10 µM L-glutamate/10 µM glycine, GluN2C^WT (Fig. 4C)",64 ± 4%
same,% potentiation of agonist-evoked current,"[3]; 30 µM compound, 10 µM L-glutamate/10 µM glycine (Fig. 4C)",21 ± 3%
NCCCNCCCCNCCCN [Spermine],% potentiation of agonist-evoked current,[2]; 100 µM compound,57 ± 5%
O=C(NNC(=O)c1ccc(CNS(=O)(=O)c2ccc(F)c(Cl)c2)cc1)c1ccccc1 [TCN-201],% inhibition of agonist-evoked current,GluN1/GluN2A receptors; [17],82 ± 2%
same,% inhibition of agonist-evoked current,[1]; [18],53 ± 5%
same,effect of GluN1 CTD-deletion on modulator activity at GluN2A receptors,[5],did not observe any effect
O=C(O)c1cc2cc(/C=C/c3ccccc3[N+](=O)[O-])ccc2cc1O [UBP792],% inhibition of agonist-evoked current,"GluN1/GluN2A receptors; 30 µM compound, 10 µM L-glutamate/10 µM glycine, WT (Fig. 5B)",22 ± 8%
same,% inhibition of agonist-evoked current,"GluN1/GluN2D receptors; 30 µM compound, 10 µM L-glutamate/10 µM glycine, wild-type (Fig. 5B)",86 ± 1%
same,% inhibition of agonist-evoked current,[1]; [16],64 ± 6%
same,effect of GluN2B CTD-deletion on NAM activity,[2]; [19],did not display a significant effect
same,effect of GluN2C CTD-deletion on NAM activity,[3]; [19],did not display a significant effect
same,% inhibition of agonist-evoked current,"[4]; 30 µM compound, 10 µM L-glutamate/10 µM glycine (Fig. 5B)",68 ± 7%
